# Screens as filed in PubChem.
# Only some compounds are listed: those with a hit (about 2.1% of all), similar ones and a draw of the others.
# EBI2 antag = EBI2 (human) antagonism; EBI2 beta-arrestin recruitment, luminescence, 7a,25-OHC stimulated; P32249; inhibition, % at 5 µM; hit rate 0.81% among 360,000; in the data active = inhibition above about 38%;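 also: enzyme fragment complementation signal reports receptor beta-arrestin coupling in cells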
# CXCR6 inh = blocks human CXCR6 beta-arrestin recruitment; O00574; inhibition, % at 20 µM; hit rate 0.36% among 360,000; CHO-K1 PathHunter CXCR6 beta-arrestin, luminescence; AID 602244; in the data active = inhibition above about 34%, passing the limit was not always enough;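 also: antagonist mode with CXCL16 agonist at 10 nM final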
# Target sequence (O00574 whole entry, looked up): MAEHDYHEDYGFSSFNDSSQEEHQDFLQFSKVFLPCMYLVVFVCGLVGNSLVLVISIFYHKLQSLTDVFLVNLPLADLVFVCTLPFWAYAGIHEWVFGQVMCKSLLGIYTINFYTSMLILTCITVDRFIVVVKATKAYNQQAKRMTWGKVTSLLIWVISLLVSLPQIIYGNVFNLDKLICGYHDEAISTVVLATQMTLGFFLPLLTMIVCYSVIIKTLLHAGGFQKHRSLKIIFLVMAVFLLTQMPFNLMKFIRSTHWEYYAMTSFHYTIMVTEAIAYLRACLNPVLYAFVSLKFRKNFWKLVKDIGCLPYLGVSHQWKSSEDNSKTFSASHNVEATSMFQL
# APJ ag = activates the human apelin receptor APJ | hit rate 0.11% among 330,000 | P35414 | activation, % at 20 µM | CHO-K1 APJ PathHunter beta-arrestin, luminescence; 0% DMSO wells, 100% apelin;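 active = activation more than six SD over the plate average, tested at 20 µM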
#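 Assay system: CHO-K1 cells stably expressing ProLink-tagged human APJ and arrestin–beta-gal acceptor. Compound dosing: 20 µM single point, 1% DMSO. Times: 16-18 h seeding, 90 min dark compound exposure, 60 min detection. Detection: beta-gal luminescence. Evaluation: APJ–arrestin association signal. Controls: negative DMSO alone, positive Apelin-13 at 10 nM.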
# m5-HT2A agonist = activates the mouse 5-HT2A serotonin receptor | activation, % at 7.6 µM | CHO-K1 mHTR2A beta-arrestin complementation, luminescence; percent of 30 µM serotonin response | hit rate 0.66% among 360,000;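 active = activation above a run cutoff, the mean activation of all tested compounds plus 3 SD, cut at about 14% in these data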
# CCR6 antag = blocks CCL20-driven beta-arrestin recruitment at human CCR6. hit rate 0.49% among 340,000. CHO-K1 CCR6 PathHunter beta-arrestin, luminescence, CCL20-stimulated. inhibition, % at 20 µM. P51684. AID 493098;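 active = compounds whose inhibition of the agonist-driven luminescence signal at 20 µM reaches about 50%, limit read from the data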;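 also: cells stimulated with CCL20 at 14 nM final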
# APJ antagonist = blocks the human apelin receptor APJ; P35414; CHO-K1 APJ beta-arrestin complementation, luminescence; inhibition, % at 20 µM; hit rate 0.32% among 330,000; AID 2521;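 active = inhibition above about 40% at 20 µM, limit read from the data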;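 also: cells challenged with 10 nM apelin-13 agonist together with compound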
# Numbers stand for hits; n = inactive; x = no result given.
SMILES,EBI2 antag,CXCR6 inh,APJ ag,m5-HT2A agonist,CCR6 antag,APJ antagonist
CCOC(=O)[C@]12Cc3cc(Cl)ccc3[C@H]1N(C1CCCCC1)C(=O)c1ccccc12,75.9,n,x,n,x,x
CN1C2CCC1/C(=C/c1ccccn1)C(=O)/C2=C\c1ccccn1,n,37.8,x,n,n,x
COc1ccc(C2C3C=CC(C3)C2C(=O)O)cc1 (centres undefined),n,n,x,n,x,x
C=CCCC[C@@H]1OC(=O)CNC(=O)C([C@@H](C)CC)NC(=O)[C@@H]2CCCN2C(=O)C([C@@H](C)CC)OC(=O)[C@H](Cc2ccccc2)N(C)C(=O)[C@H](C(C)C)NC(=O)C1(C)C (some centres undefined),n,n,x,n,x,x
Cc1ccc(Oc2cc(NN3CCCCC3)c([N+](=O)[O-])cc2[N+](=O)[O-])c([N+](=O)[O-])c1,n,n,n,n,n,n
CC(=O)O/C(=C1\CC2C3CC=C4CC(OC(C)=O)CCC4(C)C3CCC2(C)C1=O)C(F)(F)F (centres undefined),n,62.2,x,n,82.6,x
CN1CCc2cc3c(cc2C1)OCO3,n,n,x,n,n,x
CC(C)(C)n1nnnc1C(C1CC1)N1CCC2(CC1)C(=O)NCN2c1ccccc1 (centres undefined),n,n,x,n,x,x
COc1ccc(O)c2c(=O)c3c(OC)cc4c(c3oc12)C1C=COC1O4 (centres undefined),53.1,n,n,n,n,n
CCOC(=O)[C@]12Cc3cc(Cl)ccc3[C@H]1N(C)C(=O)c1ccccc12,n,n,x,n,x,x
O=c1[nH]c(=S)n(Cc2ccc(F)cc2)c(O)c1/C=N/N1CCCCCC1,n,n,n,n,n,n
CC[C@H](C)C1OC(=O)[C@@H](C)[C@@H](CC)NC(=O)[C@H](C)N(C)C(=O)C(C)(C)C(=O)C(C)NC(=O)[C@H](Cc2ccc(OC)cc2)N(C)C(=O)[C@H](C(C)C)N(C)C(=O)CNC(=O)[C@H](CC(C)C)N(C)C(=O)CNC1=O (some centres undefined),n,n,x,20.9,x,x
Cc1cc(C=C2C(=O)NC(=S)NC2=O)c(C)n1-c1ccc2c(c1)OCO2,n,n,n,16.0,n,n
CCOc1ccc(N2C(=O)/C(=C/c3ccco3)C(=O)NC2=S)cc1,n,58.0,n,n,78.6,n
Cc1ccc(N2C(=O)NC(=O)/C(=C/C=C/c3ccco3)C2=O)cc1,45.1,n,n,n,53.2,n
CCc1ccc(N2C(=O)NC(=O)/C(=C\C=C\c3ccco3)C2=O)cc1,n,n,n,n,n,n
COc1ccc(NC(=O)c2cc([N+](=O)[O-])ccc2N2CCNCC2)cc1,n,n,n,n,n,n
CCn1c(=O)n(CC(=O)N2CCC3(CC2)OCCO3)c(=O)c2ccccc21,n,n,n,n,n,n
N#CC1c2ccccc2-n2nncc2CN1Cc1cc(Cl)cc(Cl)c1 (centres undefined),43.4,n,x,n,n,x
Cc1ccccc1-n1c(/C=C/c2ccccn2)nc2ccccc2c1=O,n,n,n,n,n,n
COc1ccc(C2CN(C)CC2C(=O)c2ccc(C)cc2)cc1Cl (centres undefined),n,n,n,n,n,n
Cc1ccc(N2C(=O)NC(=O)/C(=C/c3cnn(-c4ccc(C)cc4)c3)C2=O)cc1,n,43.2,n,n,n,n
O=[N+]([O-])c1cccnc1N1CCCNCC1,n,n,n,32.4,n,n
O=C(c1cc(S(=O)(=O)N2CCC3(CC2)OCCO3)ccc1F)N1CCC2(CC1)OCCO2,n,n,n,n,n,n
O=C(CN1CCCCC1)c1cccc(Br)c1,n,n,n,n,67.9,n
O=C1NC(=O)N(c2ccccc2)C(=O)/C1=C\C=C\c1ccccc1,n,52.7,n,n,n,n
COC(=O)[C@@H]1[C@@H](C(=O)OC)C2(c3ccccc3-c3ccccc32)N(c2ccc(Cl)cc2)N1C#N,44.7,n,n,n,n,n
O=[N+]([O-])c1ccc(N2CCNCC2)cc1N1CCCCC1,n,n,n,n,n,n
CCCCn1c(NC(=O)c2ccc(Br)o2)c(C(=O)OCC)c2nc3ccccc3nc21,n,n,n,n,n,62.8
Cc1cc(C)cc(N2C(=O)NC(=O)/C(=C\C=C\c3ccco3)C2=O)c1,n,n,x,n,n,x
